According to ChEMBL document CHEMBL1150374, “Synthesis and anticonvulsant activity of aromatic tetramethylcyclopropanecarboxamide derivatives” (Bioorg Med Chem, 2008):
Activity calls are given as the source filed them. The rule behind the calls is not given here.

How the values were obtained:
[1] = tested on: Mus musculus; assay: Anticonvulsant activity against scMet-induced seizures in mouse model at 300 mg/kg, ip after 0.5 hrs; format: functional, organism-based; design: dose 300 mg/kg
Method in brief: (§1)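 Mice dosed intraperitoneally at 300 mg/kg, in a dosing volume of 0.01 mL per gram body weight. Seizure protection was scored at the stated time after dosing. Activity is expressed as the number of animals protected over the number tested.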

[2] = tested on: Mus musculus; assay: Anticonvulsant activity against scMet-induced seizures in mouse model at 300 mg/kg, ip after 4 hrs; format: functional, organism-based; design: dose 300 mg/kg; method in brief: as §1
[3] = tested on: Rattus norvegicus; assay: Anticonvulsant activity against maximal electroshock-induced seizures in orally dosed rat model; format: functional; conditions: po
[4] = tested on: Rattus norvegicus; assay: Anticonvulsant activity against scMet-induced seizures in orally dosed rat model; format: functional; conditions: po
Method in brief: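 Rats dosed orally in a volume of 0.04 mL per 10 g body weight. ED50 was determined with 95% confidence intervals by probit analysis.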

[5] = Toxicity in orally dosed rat by rotarod test; format: organism-based; conditions: in vivo, po
Method in brief: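 Rats dosed orally in a volume of 0.04 mL per 10 g body weight. Dose was varied until four points were established between the level causing no minimal motor impairment in any animal and the level at which all animals were impaired. TD50 was derived with 95% confidence intervals by probit analysis.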

[6] = tested on: Mus musculus; assay: Anticonvulsant activity against maximal electroshock-induced seizures in mouse model at 300 mg/kg, ip after 2 hrs; format: functional, organism-based; design: dose 300 mg/kg; method in brief: as §1
[7] = tested on: Mus musculus; assay: Anticonvulsant activity against maximal electroshock-induced seizures in mouse model at 300 mg/kg, ip after 0.5 hrs; format: functional, organism-based; design: dose 300 mg/kg; method in brief: as §1
[8] = species on record: Mus musculus; assay: Anticonvulsant activity against maximal electroshock-induced seizures in mouse model; format: functional
Method in brief: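 Compounds given ip to mice at 100 or 300 mg/kg, dosed at 0.01 mL per gram body weight. Maximal electroshock seizures were tested at 0.5, 2 and 4 h after dosing. Activity is reported as animals protected over animals tested, with neurotoxicity scored alongside.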

[9] = tested on: Mus musculus; assay: Anticonvulsant activity against maximal electroshock-induced seizures in mouse model at 300 mg/kg, ip after 4 hrs; format: functional, organism-based; design: dose 300 mg/kg; method in brief: as §1
[10] = tested on: Mus musculus; assay: Anticonvulsant activity against scMet-induced seizures in mouse model at 100 mg/kg; format: functional
[11] = species on record: Rattus norvegicus; assay: Protective index, ratio of TD50 for rat by rotarod test to ED50 for rat by MES test; format: functional
Method in brief: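 PI was calculated as TD50/ED50 from oral dosing in rats. Both values were derived by probit analysis.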

With `CC1(C)C(C(=O)Nc2ccc(S(N)(=O)=O)cc2)C1(C)C` the Activity [1] was “inactive”, the Activity [2] was “inactive” and the ED50 [3] was 26 mg/kg. The ED50 [4] was greater than 100 mg/kg, the TD50 [5] was greater than 500 mg/kg and the Activity [6] was “Active”. For the same compound, the Activity [7] was “inactive”.

Compound `Cc1cccc(C)c1OCC(C)N` (stereo unspecified) [MEXILETINE] has an ED50 [8] of 10 mg/kg.

In the case of `CC1(C)C(C(=O)NCCCc2ccccc2)C1(C)C`, the Activity [1] is reported as “inactive”, the Activity [2] is reported as “inactive” and the Activity [9] is reported as “inactive”. For the same compound, the Activity [7] was “inactive”.

In the case of `CCCC(CCC)C(=O)NCc1ccccc1` [VALPROYLBENZYLAMIDE], the Activity [10] is reported as 50%.

`CONC(=O)C1C(C)(C)C1(C)C` showed a PI [11] of 10 and an ED50 [4] of 35 mg/kg.

With `CC1(C)C(C(=O)NC(=O)Nc2ccccc2)C1(C)C` the Activity [1] was “inactive”, the Activity [2] was “inactive” and the Activity [9] was “inactive”. The Activity [7] was “inactive”.

For `CC1(C)C(C(=O)NCc2ccc(S(N)(=O)=O)cc2)C1(C)C`, the Activity [1] was “inactive”, the Activity [2] was “inactive” and the Activity [7] was “inactive”.

For `CC1(C)C(C(=O)Nc2ccccc2)C1(C)C`, the Activity [1] was “inactive”, the Activity [2] was “inactive” and the Activity [9] was “inactive”. For the same compound, the Activity [7] was “inactive”.

With `CC1(C)C(C(=O)NCc2ccccc2Cl)C1(C)C` the Activity [1] was “inactive”, the Activity [2] was “inactive” and the Activity [9] was “inactive”. For the same compound, the Activity [7] was “inactive”.

In the case of `CC(NC(=O)C1C(C)(C)C1(C)C)c1ccccc1` (stereo unspecified), the Activity [1] is reported as “inactive”, the Activity [2] is reported as “inactive” and the Activity [9] is reported as “inactive”. The Activity [7] was “inactive”.

For `Cc1cccc(C)c1OCC(C)NC(=O)C1C(C)(C)C1(C)C` (stereo unspecified), the Activity [1] was “inactive”, the Activity [2] was “inactive” and the Activity [9] was “inactive”. The Activity [7] was “inactive”.

For `CC(C(O)c1ccccc1)N(C)C(=O)C1C(C)(C)C1(C)C` (stereo unspecified), the Activity [1] was “inactive”, the Activity [2] was “inactive” and the Activity [9] was “inactive”. The Activity [7] was “inactive”.

In the case of `CC1(C)C(C(=O)NCCc2c[nH]c3ccccc23)C1(C)C`, the Activity [1] is reported as “inactive”, the Activity [2] is reported as “inactive” and the Activity [9] is reported as “inactive”. The Activity [7] was “inactive”.

In the case of `CC1(C)C(C(=O)Nc2cc(Cl)c(S(N)(=O)=O)cc2S(N)(=O)=O)C1(C)C`, the Activity [1] is reported as “inactive”, the Activity [2] is reported as “inactive” and the Activity [9] is reported as “inactive”. The Activity [7] was “inactive”.

Compound `CC1(C)C(C(=O)NC(N)=O)C1(C)C` [2,2,3,3-TETRAMETHYLCYCLOPROPANECARBONYLUREA] has an ED50 [3] of 29 mg/kg.

`CCCC(CCC)C(=O)O` [VALPROIC ACID] showed an ED50 [4] of 646 mg/kg.

With `CC1(C)C(C(=O)NCc2ccc(F)cc2)C1(C)C` the Activity [1] was “inactive”, the Activity [2] was “inactive” and the Activity [9] was “inactive”. For the same compound, the Activity [7] was “inactive”.

For `CC(=O)c1ccc(NC(=O)C2C(C)(C)C2(C)C)cc1`, the Activity [1] was “inactive”, the Activity [2] was “inactive” and the Activity [9] was “Active”. The Activity [7] was “inactive”.

In the case of `CC(CNC(=O)C1C(C)(C)C1(C)C)c1ccccc1` (stereo unspecified), the Activity [1] is reported as “inactive”, the Activity [2] is reported as “inactive” and the Activity [9] is reported as “inactive”. The Activity [7] was “inactive”.

In the case of `CC1(C)C(C(=O)NCCc2ccccc2)C1(C)C`, the Activity [1] is reported as “Active”, the Activity [2] is reported as “inactive” and the Activity [9] is reported as “inactive”. For the same compound, the Activity [7] was “inactive”.

`CCCC(CCC)C(=O)NCc1ccc(S(N)(=O)=O)cc1` gave an ED50 [8] of 16 mg/kg.

With `CC1(C)C(C(=O)NCc2ccccc2)C1(C)C` the Activity [1] was “Active”, the Activity [2] was “inactive” and the Activity [9] was “inactive”. For the same compound, the Activity [7] was “Active”.

Work on `NS(=O)(=O)Cc1noc2ccccc12` [ZONISAMIDE] yielded an ED50 [3] of 21 mg/kg, an ED50 [4] greater than 300 mg/kg and a TD50 [5] of 192 mg/kg.
